Experimental findings from ChEMBL document CHEMBL3868633, “Linker dependent intercalation of bisbenzimidazole-aminosugars in an RNA duplex; selectivity in RNA vs. DNA binding” (Bioorg Med Chem Lett, 2016) are described below.

Calls of active or inactive are those of the source. The calls are words filed in the database; no cut-off is given here.

Assay [1] in a line: Binding affinity to poly(rA).(rU) RNA duplex (unknown origin) assessed as thermal stability by measuring change in melting temperature at 5 uM by UV-Vis spectrophotometry. The gist of the method:
(§1)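 UV thermal denaturation of poly(rA)•(rU) duplex at 15 µM/bp, with and without ligand, in 10 mM sodium cacodylate, 0.5 mM EDTA, 100 mM NaCl, pH 7.0. ΔTm is the shift from the melting temperature of free RNA.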

Assay [2] can be described thus: Binding affinity to poly(rA).(rU) RNA duplex (unknown origin) assessed as red shift at 3 uM by UV-vis absorption method.
The nature of assay [3]: Binding affinity to poly(rA).(rU) RNA duplex (unknown origin) assessed as decrease in CD band intensity at 263 nanometer measured after 5 mins by circular dichroism titration method. The gist of the method:
(§2)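 Poly(rA)•(rU) at 40 µM/bp in 10 mM sodium cacodylate, 0.5 mM EDTA, 100 mM NaCl, pH 7.0, 25 °C. Concentrated ligand added serially, with 5 min equilibration before each CD scan. Each measurement averages two scans. Changes in nucleic acid CD intensity are plotted against rbd (RNA base pairs per drug) to derive binding site size.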

Assay [4] is described as follows: Binding affinity to poly(rA).(rU) RNA duplex (unknown origin) assessed as change in CD band intensity at 266 nanometer measured after 5 mins by circular dichroism titration method. The gist of the method:
(§3)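 Circular dichroism titration of poly(rA)•(rU) at 40 µM/bp in 10 mM sodium cacodylate, 0.5 mM EDTA, 100 mM NaCl, pH 7.0, at 25 °C. Concentrated ligand is added serially, with five minutes of equilibration after each addition. Each spectrum is the average of two scans. Binding site size (rbd, RNA base pairs per drug) is taken from the change in nucleic acid CD intensity.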
For orientation: Circular dichroism is the unequal absorption of left and right circularly polarised light.

Assay [5] in a line: Binding affinity to poly(rA).(rU) RNA duplex (unknown origin) assessed as hypochromicity at 3 uM by UV-vis absorption method.
Assay [6] can be described thus: Inhibition of ethidium bromide binding to r(CGCAAAUUUGCG)2 RNA (unknown origin) at 1:1 ratio of ligand:RNA measured after 5 mins by fluorescent intercalator displacement assay relative to control. The gist of the method:
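Buffer is 10 mM sodium cacodylate, 0.5 mM EDTA, 100 mM NaCl, pH 7.0, at 23 °C. Read-out is the percent change in fluorescence emission on ligand addition.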

Assay [7] is described as follows: Binding affinity to poly(rA).(rU) RNA duplex (unknown origin) assessed as appearance of induced CD band at 320 to 380 nanometer measured after 5 mins by circular dichroism titration method. The gist of the method: as §2
Assay [8] in a line: Binding affinity to poly(rA).(rU) RNA duplex (unknown origin) assessed as thermal stability by measuring change in melting temperature at 5 uM in presence of neomycin by UV-Vis spectrophotometry.
The nature of assay [9]: Binding affinity to poly(rA).(rU) RNA duplex (unknown origin) measured after 5 mins by circular dichroism titration method. The gist of the method: as §3
Assay [10] can be described thus: Binding affinity to poly(rA).(rU) RNA duplex (unknown origin) assessed as thermal stability by measuring change in melting temperature at 5 uM in presence of Hoechst 33258 by UV-Vis spectrophotometry. The gist of the method: as §1
A short description of assay [11]: Binding affinity to poly(rA).(rU) RNA duplex (unknown origin) assessed as appearance of negative induced CD at 347 nanometer measured after 5 mins by circular dichroism titration method. The method, boiled down: as §3
Assay [12] can be described thus: Binding affinity to d(CGCAAATTTGCG)2 DNA (unknown origin) assessed as thermal stability by measuring change in melting temperature by UV-Vis spectrophotometry.
The nature of assay [13]: Binding affinity to poly(rA).(rU) RNA duplex (unknown origin) assessed as appearance of unidirectional induced CD at 347 nanometer measured after 5 mins by circular dichroism titration method. The method, boiled down:
as §3

A short description of assay [14]: Binding affinity to poly(rA).(rU) RNA duplex (unknown origin) assessed as isosbestic point at 362 nanometer at 3 uM by UV-vis absorption method.
The nature of assay [15]: Binding affinity to poly(rA).(rU) RNA duplex (unknown origin) assessed as appearance of negative induced LD signal at 348 nanometer at 100 uM after 5 mins by microvolume couette flow linear dichroism method. The method, boiled down: (§4)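 Linear dichroism spectra of poly(rA)•(rU) (1 mM/bp) alone and mixed with ligand at rbd 10. Run in 10 mM sodium cacodylate, 0.5 mM EDTA, 100 mM NaCl, pH 7.0, at room temperature.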

Assay [16] is described as follows: Binding affinity to r(CGCAAAUUUGCG)2 RNA duplex (unknown origin) assessed as thermal stability by measuring change in melting temperature at 5 uM by UV-Vis spectrophotometry.
The nature of assay [17]: Binding affinity to poly(rA).(rU) RNA duplex (unknown origin) assessed as change in LD signal at 260 nanometer at 100 uM after 5 mins by microvolume couette flow linear dichroism method. The gist of the method: as §4
Assay [18] is described as follows: Inhibition of ethidium bromide binding to r(CGCAAAUUUGCG)2 RNA (unknown origin) after 5 mins by fluorescent intercalator displacement assay.

For orientation: ΔTm means the shift of the melting midpoint relative to a reference. As to `C#CCOCCCCCCCCOc1ccc(-c2nc3ccc(-c4nc5ccc(N6CCN(C)CC6)cc5[nH]4)cc3[nH]2)cc1`, in assay [1], the ΔTm was 0.7 °C.
By inhibition is commonly meant the relative decrease from the control value, in per cent. With `CN1CCN(c2ccc3[nH]c(-c4ccc5[nH]c(-c6ccc(O)cc6)nc5c4)nc3c2)CC1`, the Activity in assay [2] was determined as 1 nm; in assay [5] it was 32.2%. For the same compound, the result in assay [3], in [4] and in [7] was Active. Besides, the ΔTm in assay [1] amounted to 0.4 °C; in [8], 10.5 °C. The inhibition in assay [6] stood at 8.2%.
As to `C#CCOc1ccc(-c2nc3ccc(-c4nc5ccc(N6CCN(C)CC6)cc5[nH]4)cc3[nH]2)cc1`, the ΔTm in [1] came to 0 °C.
As to `NC[C@@H]1O[C@H](O[C@H]2[C@@H](O)[C@H](O[C@@H]3[C@@H](O)[C@H](N)C[C@H](N)[C@H]3O[C@H]3O[C@H](CN)[C@@H](O)[C@H](O)[C@H]3N)O[C@@H]2CO)[C@H](N)[C@@H](O)[C@@H]1O`, the result in assay [9] and in assay [4] was Active. The ΔTm in assay [1] was 10.8 °C; in assay [10], 10.5 °C. For the same compound, in [6], the inhibition was 20.4%.
Consider `C#CCOCCCCOc1ccc(-c2nc3ccc(-c4nc5ccc(N6CCN(C)CC6)cc5[nH]4)cc3[nH]2)cc1`, for which the ΔTm in assay [1] came out at 0.3 °C.
Turning to `CN1CCN(c2ccc3nc(-c4ccc5nc(-c6ccc(OCCCCCCOCc7cn(C[C@H]8O[C@@H](O[C@@H]9[C@@H](O)[C@H](N)C[C@H](N)[C@H]9O[C@H]9O[C@H](CN)[C@@H](O)[C@H](O)[C@H]9N)[C@H](O)[C@@H]8O[C@H]8OC(CN)[C@@H](O)[C@H](O)[C@H]8N)nn7)cc6)[nH]c5c4)[nH]c3c2)CC1` (stereo not given in full), the result in [11], in [4], in assay [13], in assay [14] and in assay [15] was Active. In addition, the Activity in assay [2] is 10 nm; in assay [5], 34.1%. For the same compound, the ΔTm in assay [12] is 22.2 °C; in [1] it was 15.8 to 19 °C. The inhibition in assay [6] lay within 20.7 to 36.2%.
With `C#CCOCCCCCCCCCCCCOc1ccc(-c2nc3ccc(-c4nc5ccc(N6CCN(C)CC6)cc5[nH]4)cc3[nH]2)cc1`, the ΔTm in assay [1] was -0.2 °C.
Turning to `C#CCOCCCCCCCCCCOc1ccc(-c2nc3ccc(-c4nc5ccc(N6CCN(C)CC6)cc5[nH]4)cc3[nH]2)cc1`, in assay [1], the ΔTm was 0.3 °C.
Turning to `C#CCOCCOCCOCCOCCOCCOCCOc1ccc(-c2nc3ccc(-c4nc5ccc(N6CCN(C)CC6)cc5[nH]4)cc3[nH]2)cc1`, the ΔTm in assay [1] was 0.2 °C.
Turning to `CN1CCN(c2ccc3nc(-c4ccc5nc(-c6ccc(OCCCCCCCCCCOCc7cn(C[C@H]8O[C@@H](O[C@@H]9[C@@H](O)[C@H](N)C[C@H](N)[C@H]9O[C@H]9O[C@H](CN)[C@@H](O)[C@H](O)[C@H]9N)[C@H](O)[C@@H]8O[C@H]8OC(CN)[C@@H](O)[C@H](O)[C@H]8N)nn7)cc6)[nH]c5c4)[nH]c3c2)CC1` (stereo not given in full), the figures for the thermal shift (ΔTm) in assay [12] and in [1] were 19 °C and 20.3 °C, respectively. The outcome in assay [15] was Active. Further, the inhibition in assay [6] is 20.7 to 36.2%.
On the same counts, the results for `CN1CCN(c2ccc3nc(-c4ccc5nc(-c6ccc(OCCCCCCCCOCc7cn(C[C@H]8O[C@@H](O[C@@H]9[C@@H](O)[C@H](N)C[C@H](N)[C@H]9O[C@H]9O[C@H](CN)[C@@H](O)[C@H](O)[C@H]9N)[C@H](O)[C@@H]8O[C@H]8OC(CN)[C@@H](O)[C@H](O)[C@H]8N)nn7)cc6)[nH]c5c4)[nH]c3c2)CC1` (stereo not given in full) are 21.7 °C, 21.9 °C, “Active” and 20.7 to 36.2%.
With `CN1CCN(c2ccc3nc(-c4ccc5nc(-c6ccc(OCCCCCCCCCCCCOCc7cn(C[C@H]8O[C@@H](O[C@@H]9[C@@H](O)[C@H](N)C[C@H](N)[C@H]9O[C@H]9O[C@H](CN)[C@@H](O)[C@H](O)[C@H]9N)[C@H](O)[C@@H]8O[C@H]8OC(CN)[C@@H](O)[C@H](O)[C@H]8N)nn7)cc6)[nH]c5c4)[nH]c3c2)CC1` (stereo not given in full), the ΔTm in assay [12] was 18.2 °C. In assay [15], the outcome was Active. The inhibition in [6] is 20.7 to 36.2%.
Regarding `C#CCCCCCCCCCOc1ccc(-c2nc3ccc(-c4nc5ccc(N6CCN(C)CC6)cc5[nH]4)cc3[nH]2)cc1`, the shift in melting temperature (ΔTm) in assay [1] was -0.4 °C.
`CN1CCN(c2ccc3nc(-c4ccc5nc(-c6ccc(OCCOCCOCCOCCOCCOCCOCc7cn(C[C@H]8O[C@@H](O[C@@H]9[C@@H](O)[C@H](N)C[C@H](N)[C@H]9O[C@H]9O[C@H](CN)[C@@H](O)[C@H](O)[C@H]9N)[C@H](O)[C@@H]8O[C@H]8OC(CN)[C@@H](O)[C@H](O)[C@H]8N)nn7)cc6)[nH]c5c4)[nH]c3c2)CC1` (stereo not given in full): the results for the ΔTm in assay [12] and in assay [16] were 16.4 °C and 7.2 °C, respectively. The outcome in assay [15] was Active. In assay [6], the inhibition was 20.7 to 36.2%.
With `CN1CCN(c2ccc3nc(-c4ccc5nc(-c6ccc(OCCCCOCc7cn(C[C@H]8O[C@@H](O[C@@H]9[C@@H](O)[C@H](N)C[C@H](N)[C@H]9O[C@H]9O[C@H](CN)[C@@H](O)[C@H](O)[C@H]9N)[C@H](O)[C@@H]8O[C@H]8OC(CN)[C@@H](O)[C@H](O)[C@H]8N)nn7)cc6)[nH]c5c4)[nH]c3c2)CC1` (stereo not given in full), the ΔTm in assay [12] stood at 24.6 °C; in assay [1], 15 °C. Moreover, in assay [15], the result was Active. The inhibition in assay [6] lay in the range of 20.7 to 36.2%.
Take `CN1CCN(c2ccc3nc(-c4ccc5nc(-c6ccc(OCCCCCCCCc7cn(C[C@H]8O[C@@H](O[C@@H]9[C@@H](O)[C@H](N)C[C@H](N)[C@H]9O[C@H]9O[C@H](CN)[C@@H](O)[C@H](O)[C@H]9N)[C@H](O)[C@@H]8O[C@H]8OC(CN)[C@@H](O)[C@H](O)[C@H]8N)nn7)cc6)[nH]c5c4)[nH]c3c2)CC1` (stereo not given in full): the ΔTm is 13.2 °C in [12] and 16.2 °C in assay [16]. Also, in [15], the outcome was Active. Moreover, the inhibition in assay [6] lay within 20.7 to 36.2%.
For the compound `C#CCCCCOc1ccc(-c2nc3ccc(-c4nc5ccc(N6CCN(C)CC6)cc5[nH]4)cc3[nH]2)cc1`, the ΔTm in [1] was -1.2 °C.
On the same count and under the same terms, next, `C#CCOCCCCCCOc1ccc(-c2nc3ccc(-c4nc5ccc(N6CCN(C)CC6)cc5[nH]4)cc3[nH]2)cc1`: 0.3 °C.
As for `CN1CCN(c2ccc3nc(-c4ccc5nc(-c6ccc(OCCCCc7cn(C[C@H]8O[C@@H](O[C@@H]9[C@@H](O)[C@H](N)C[C@H](N)[C@H]9O[C@H]9O[C@H](CN)[C@@H](O)[C@H](O)[C@H]9N)[C@H](O)[C@@H]8O[C@H]8OC(CN)[C@@H](O)[C@H](O)[C@H]8N)nn7)cc6)[nH]c5c4)[nH]c3c2)CC1` (stereo not given in full), the ΔTm in assay [12] came to 22.8 °C; in assay [16], 15.1 °C. The outcome in assay [17] and in [15] was Active. For the same compound, the inhibition in [6] lay within 20.7 to 36.2%. The Ka in assay [18] was found to be 8.8 ×10⁶ /M.
With `CN1CCN(c2ccc3nc(-c4ccc5nc(-c6ccc(OCc7cn(C[C@H]8O[C@@H](O[C@@H]9[C@@H](O)[C@H](N)C[C@H](N)[C@H]9O[C@H]9O[C@H](CN)[C@@H](O)[C@H](O)[C@H]9N)[C@H](O)[C@@H]8O[C@H]8OC(CN)[C@@H](O)[C@H](O)[C@H]8N)nn7)cc6)[nH]c5c4)[nH]c3c2)CC1` (stereo not given in full), the thermal shift (ΔTm) in assay [12] stood at 23.8 °C; in assay [16] it was 9.1 °C. Moreover, the outcome in assay [15] was Active. Moreover, the inhibition in [6] was in the range of 20.7 to 36.2%.
